# Measured values gathered from unrelated publications.
# Each line is one published result; the experiments were not run side by side.
# Target: Hormonally up-regulated neu tumor-associated kinase (HUNK, Homo sapiens, UniProt P57058)
# One construct used (P57058 1-714): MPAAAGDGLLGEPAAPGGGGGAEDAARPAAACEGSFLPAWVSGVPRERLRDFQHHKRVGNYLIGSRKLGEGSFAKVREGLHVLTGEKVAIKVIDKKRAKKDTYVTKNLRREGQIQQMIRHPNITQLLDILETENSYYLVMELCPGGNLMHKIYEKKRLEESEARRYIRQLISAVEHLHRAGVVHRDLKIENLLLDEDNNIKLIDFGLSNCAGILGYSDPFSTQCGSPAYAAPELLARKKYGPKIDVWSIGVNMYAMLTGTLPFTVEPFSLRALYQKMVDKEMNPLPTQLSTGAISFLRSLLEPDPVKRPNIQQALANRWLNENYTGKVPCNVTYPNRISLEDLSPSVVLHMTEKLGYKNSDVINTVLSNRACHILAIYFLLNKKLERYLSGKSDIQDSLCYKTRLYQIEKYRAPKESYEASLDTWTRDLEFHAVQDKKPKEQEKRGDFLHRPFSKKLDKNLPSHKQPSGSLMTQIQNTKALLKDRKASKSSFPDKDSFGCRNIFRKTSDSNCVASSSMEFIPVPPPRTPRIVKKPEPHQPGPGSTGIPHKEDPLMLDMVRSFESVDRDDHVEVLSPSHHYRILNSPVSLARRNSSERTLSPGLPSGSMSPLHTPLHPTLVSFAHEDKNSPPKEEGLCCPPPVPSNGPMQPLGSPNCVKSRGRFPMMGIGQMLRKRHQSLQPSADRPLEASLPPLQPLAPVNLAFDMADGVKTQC
SMILES,assay,setting,remaining binding [%]
CN([C@@H]1CCc2c(CC(=O)O)c3ccccc3n2C1)S(=O)(=O)c1ccc(F)cc1,"cell-free assay, competition with immobilised ligand",1 µM,99
N[C@@H]1CCN(c2nccc(-c3cnn4ncccc34)n2)C1,binding,1 µM,100
C=CC(=O)N1CCC(C(=O)NCC(=O)N2CCN(c3nc(-c4cnc(N)nc4C(F)F)nc(N4CCOCC4)n3)CC2)CC1,"binding, competition with immobilised ligand",1 µM,79
CN(CCCC(F)(F)F)c1nccc(-c2cnn3ncccc23)n1,binding,1 µM,80
CC1=C(C#N)[C@@H](c2ccc3[nH]nc(C)c3c2)C(C#N)=C(c2ccc(Cl)cc2)N1,"cell-free assay, competition with immobilised ligand",1 µM,81.4
CN(C)c1nccc(-c2cnc3ncccn23)n1,binding,1 µM,83
COc1cc(-c2cn(C3CCc4ccccc4N(CC(F)(F)F)C3=O)nn2)ccc1-n1ccc(C)n1 (stereo not shown),"cell-free assay, competition with immobilised ligand",1 µM,100
C[C@@H](c1ccc(-n2cnc3c(N)ncnc32)cc1)N1CCc2nn(C)c(Cc3ccccc3)c2C1=O,"binding, competition with immobilised ligand",0.1 µM,79
CN(C)c1nccc(-c2cnn3ncccc23)n1,binding,1 µM,100
O=C(Nc1c[nH]nc1C(=O)NC1CCNCC1)c1cc(F)cc(F)c1,"binding, competition with immobilised ligand",1 µM,100
COc1cnc(Nc2cccc(S(N)(=O)=O)c2)nc1N1CCN(c2ccccc2)C(=O)C1,"binding, competition with immobilised ligand",1 µM,100
O=C(c1ccc(Nc2ncc(Cl)c(-c3cc4ccccc4s3)n2)cc1)N1CCC(N2CCCC2)CC1,"binding, competition with immobilised ligand",1 µM,100
c1cncc(-c2cccc(Nc3nccc(NC4CCCCC4)n3)c2)c1,"binding, competition with immobilised ligand",10 µM,100
c1cnn2ncc(-c3ccnc(N4CCC45COC5)n3)c2c1,binding,1 µM,92
CCC(=O)N[C@H]1CC[C@@H](C(=O)N(C)c2ccc(-c3nc4ccccc4o3)cc2)C1,"cell-free assay, competition with immobilised ligand",1 µM,100
C[C@H]1CCN(c2nccc(-c3cnn4ncccc34)n2)C1,binding,1 µM,100
O=C(c1ccc(Nc2ncc(Cl)c(-c3ccc(Cl)s3)n2)cc1)N1CCC(N2CCCC2)CC1,"binding, competition with immobilised ligand",1 µM,100
CSc1cccnc1N1CCN(Cc2nc3ccccc3[nH]2)CC1,"cell-free assay, competition with immobilised ligand",1 µM,100
CC1CCCN1c1nccc(-c2cnn3ncccc23)n1 (stereo not shown),binding,1 µM,100
Cc1cnc(Nc2ccc(C(=O)N3CCC(N4CCCC4)CC3)cc2)nc1-c1cc2ccccc2s1,"binding, competition with immobilised ligand",1 µM,100
CNC(=O)Nc1ccc2c(c1)CC[C@@]21OC(=O)N(CC(=O)N(Cc2ccc(F)cc2)[C@@H](C)C(F)(F)F)C1=O,"cell-free assay, competition with immobilised ligand",1 µM,100
Nc1ncc2c(n1)-c1c([nH]c3ccc(C#CC4CC4)cc13)CCCC2,"binding, competition with immobilised ligand",1 µM,97
